Source: PubChem BioAssay
STAT1 act: STAT1 signaling activators, primary screen, cell-based, HTS, luciferase reporter. actives 2.6% (n = 200,000). activation (% of control), % at 5.5 µM. AID 932, 2007. NIH 3T3 STAT1-luciferase reporter, IFN-gamma, luminescence; 100% = IFN-gamma alone, no compound;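 active = activation above the screen-wide mean activation plus 3 SD, cut at about 130% in these data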;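 note: raw ratio to IFN-gamma control signal so 100% means no change and 0% no light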
STAT3 blocker: IL-6 driven STAT3 reporter inhibitors, primary screen, U3A cells, luciferase, luminescence, MLSCN library. IL-6 STAT3-luciferase reporter; host cell line lacks STAT1. inhibition, % at 5.5 µM. actives 0.89% (n = 190,000);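 active = inhibition above the mean inhibition across all screened compounds plus 3 SD, cut at about 44% in these data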;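 note: 0% = DMSO only wells and 100% = 100 µM nifuroxazide control wells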
NF-kB neuron act: activators of NF-kB expression in neurons, primary screen, cell-based, HTS. human neuronal cells, NF-kB reporter expression; active compounds read high. fold change at 12.5 µM. actives 1.6% (n = 190,000). AID 1239, 2008; in the data active = fold change above about 3.3
STAT3 act: IL-6 driven STAT3 reporter potentiators, primary screen, U3A cells, luciferase, luminescence, MLSCN library. actives 0.91% (n = 190,000). activation (% of control), % at 5.6 µM. IL-6 STAT3-luciferase reporter; 100% = signal with IL-6 EC80 alone;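 active = activation above the screen-wide mean of compound activation plus 3 SD, cut at about 130% in these data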;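 note: 0% = background luminescence of wells with medium and substrate only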
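Assay system – human STAT1-deficient U3A cells with stable STAT3-luciferase reporter · Also added – IL-6 (33 ng/mL) · Schedule – compound 1 h, then IL-6 6 h at 37 °C · Technique – reporter luminescence signal · Evaluation – % activation versus median of IL-6-stimulated wells · Benchmarks – IL-6-only wells as 100% reference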
APP 5'UTR act: activators of APP 5'UTR luciferase reporter, primary screen, SH-SY5Y cells | SH-SY5Y APP 5'UTR luciferase reporter, luminescence; zero percent = DMSO vehicle wells | activation, % at 2 µM | actives 1% (n = 190,000) | AID 1276, 2008;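 active = activation above a set limit, based on mean plus 3 SD of controls, cut at about 140% in these data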
STAT1 blocker: STAT1 signaling inhibitors, primary screen, cell-based, HTS, luciferase reporter; inhibition, % at 5.5 µM; NIH 3T3 STAT1-luciferase reporter, IFN-gamma, luminescence; actives 0.35% (n = 200,000);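 active = inhibition above a set limit, the mean inhibition across all tested compounds plus 3 SD, cut at about 34% in these data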;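 note: 0% = IFN-gamma with DMSO and 100% = IFN-gamma with 300 µM nifuroxazide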
* marks the source's active call; other numbers are inactive results; . = not tested or not shown; ! = a repeat was not active. Rows were chosen to be rich in hits. Some 4.9% of all compounds tested hit in one or more screens of this group.

SMILES | STAT1 act | STAT3 blocker | NF-kB neuron act | STAT3 act | APP 5'UTR act | STAT1 blocker
c1ccc(COc2ccc(OCCCn3cncn3)cc2)cc1 | 113.8 | 31.1 | 5.29* | 77.4 | 136.4* | -14.9
CCCCSc1nc2c(cnn2-c2ccccc2)c(=O)n1N | 140.9* | 18.8 | 4.7* | 88.3 | 167.5* | -45.6
COc1ccc2c(c1OC)C(=O)N(c1nccs1)C2 | 131.6* | -18.0 | 1.54 | 123.7 | 46.1 | -34.6
CCCc1ccc(OCc2ccc(C(=O)O)o2)c(OC)c1 | 127.0 | 9.1 | 4.23* | 95.4 | 82.5 | -29.5
Cc1sc2nc(COC(=O)CNC(=O)c3ccc(C(C)(C)C)cc3)[nH]c(=O)c2c1C | 102.0 | -13.5 | 1.36 | 110.0 | -15.5 | -2.2
C/C(=N\NC(=O)c1nn(C)cc1Br)c1cccc(NC(=O)C(C)(C)C)c1 | 102.2 | -3.6 | 1.27 | 103.3 | 35.2 | -2.4
N#Cc1cccc(-n2nnnc2-c2ccc3c(c2)OCO3)c1 | 112.1 | -11.6 | 3.53* | 113.0 | 27.9 | -13.2
Cc1ccccc1N(CC(=O)Nc1ccc(S(=O)(=O)N2CCOCC2)cc1)S(C)(=O)=O | 105.4 | 10.2 | 1.02 | 101.1 | -14.3 | -6.9
C/C(=N\NC(=O)c1ccc(Cl)cc1)c1ccc(N2CCOCC2)cc1 | 94.3 | -1.9 | 1.03 | 99.5 | 5.1 | 8.3
Cc1ccccc1OCC(=O)Nc1cccc(C(=O)O)c1 | 11.7 | 103.4* | 8.97* | 9.3 | -68.3 | 96.5*
CC(C)C(=O)Nc1sc2c(c1C#N)CCCCC2 | 110.4 | -11.2 | 1.55 | 112.2 | -7.3 | -15.9
CCC/C(=N\NC(=O)c1csc(C)c1C)c1cccs1 | 118.4 | -2.9 | 1.77 | 107.8 | 45.0 | -20.0
c1ccc(-n2ncc3c(NCc4cccs4)ncnc32)cc1 | 137.8* | 13.0 | 2.19 | 94.3 | 95.4 | -38.6
Cc1cc(N2CCCC(C(=O)Nc3cccc4ccccc34)C2)n2ncnc2n1 (configuration not stated) | 89.3 | 1.0 | 0.91 | 104.9 | 6.7 | 9.7
Cc1cnc(NC(=O)CCNC(=O)c2ccccc2Cl)s1 | 104.5 | -5.3 | 1.21 | 104.8 | 14.2 | -4.1
C[C@]12CCC(=O)C=C1CC[C@@H]1[C@@H]2[C@@H](O)C[C@@]2(C)[C@H]1CC[C@]2(O)C(=O)COC(=O)CCC(=O)O | 129.0*! | 9.7 | 1.01 | 93.5 | 69.6 | -31.9
O=C(NCCc1ccccc1)NC1CCCCC1 | 123.7 | -10.6 | 3.4* | 111.0 | 37.9 | -25.7
Cc1cccc(/C(N)=N/OC(=O)c2ccco2)c1 | 109.7 | 24.4 | 6.42* | 82.1 | 162.7* | -10.5
CC(=O)NCCN=C(C)c1sc2ccccc2c1O | 114.4 | -2.6 | 1.65 | 104.6 | 48.4 | -15.8
O=C(O)C(=O)/C(=C\c1ccc([N+](=O)[O-])cc1)c1ccc2ccccc2n1 | 149.8* | 9.2 | 1.2 | 94.2 | 116.6 | -57.8
O=C(Nc1nc(-c2ccc(-c3ccccc3)cc2)cs1)c1cc([N+](=O)[O-])ccc1N1CCOCC1 | 106.6 | 2.2 | 1.1 | 103.2 | 14.6 | -9.7
NC(=O)c1ccsc1NC(=O)c1cc(=O)c2ccccc2o1 | 138.4* | -9.7 | 1.51 | 108.2 | 105.4 | -42.3
Cn1cccc1/C=N/NC(=O)c1cccc(OC(F)(F)C(F)F)c1 | 96.2 | 11.9 | 1.22 | 90.2 | 13.9 | 4.3
CC(C)(C)c1ccc(S(=O)(=O)N(CCCN2CCOCC2)Cc2cccs2)cc1 | 104.9 | -3.9 | 0.7 | 106.8 | -2.2 | -5.4
Oc1ccc(Cl)cc1C1=NNC(c2ccc(Cl)cc2)C1 (configuration not stated) | 129.7* | -3.0 | 1.27 | 105.4 | 54.9 | -32.9
SMILES | STAT1 act | STAT3 blocker | NF-kB neuron act | STAT3 act | APP 5'UTR act | STAT1 blocker
COc1nc(C)nc2c1sc1nc3c(cc12)COC(C)(C)C3 | 136.8* | 9.5 | 2.58 | 96.8 | 55.0 | -39.7
Cc1ccc(NC(=O)c2cc(N3C(=O)C=CC3=O)ccc2N2CCOCC2)cc1Cl | 95.0 | -5.3 | 0.99 | 106.6 | -77.2 | 5.6
CN(C(=O)c1ccc(OC2CCN(C(=O)c3cccnc3)CC2)cc1)C1CCCCC1 | 85.6 | 9.0 | 1.03 | 95.1 | -9.4 | 13.6
Cc1cc(OCc2cn3cccnc3n2)ccc1Cl | 130.7* | 1.5 | 2.15 | 96.7 | 37.5 | -34.4
COC(=O)c1ccc(COc2ccccc2[N+](=O)[O-])o1 | 114.9 | 0.9 | 1.28 | 101.5 | 32.8 | -16.6
CS(=O)c1ccccc1-c1nc(-c2cccc(Cl)c2)no1 (configuration not stated) | 118.3 | 20.3 | 1.41 | 84.9 | 2.8 | -20.2
O=C(Nc1cccnc1)c1cc(-c2ccc3c(c2)OCO3)on1 | 133.9* | 7.6 | 5.49* | 96.5 | 11.1 | -36.9
O=C(c1ccco1)N1CCN(C(=O)c2ccc(COc3ccc4c(c3)CCC4)o2)CC1 | 132.4* | 5.8 | 0.45 | 98.4 | -4.4 | -35.4
CC(=O)N1N=C(c2ccco2)CC1c1ccc(C)cc1 (configuration not stated) | 92.9 | 7.8 | 1.07 | 94.2 | -15.8 | 7.9
Clc1ccc(-n2ncc3c(NCCCn4ccnc4)ncnc32)cc1 | 123.8 | 0.4 | 1.85 | 99.6 | -10.9 | -26.3
N#Cc1c(NC(=O)COC(=O)c2ccc(S(=O)(=O)N3CCCC3)cc2)sc2c1CCCCC2 | 102.3 | -1.1 | 1.34 | 105.9 | -2.9 | -2.5
CC(=O)c1sc(Nc2nc3ccc(F)cc3s2)nc1C | 135.4* | -2.1 | 2.67 | 106.2 | 44.1 | -38.8
COc1ccc(CN(C)Cc2cc(=O)n3ccsc3n2)c(OC)c1OC | 102.0 | 7.4 | 1.11 | 95.9 | -4.8 | -2.9
Cc1ccc(NP(=O)(c2ccc(N(C)C)cc2NC(=O)c2cccs2)N2CCOCC2)cc1Cl (configuration not stated) | 96.5 | -38.6 | 0.69 | 127.2 | 16.3 | 3.8
CC(CC(=O)Nc1nc2ccccc2[nH]1)c1ccccc1 (configuration not stated) | 145.0* | -9.1 | 2.48 | 108.6 | 122.8 | -44.0
CC(C)(C)c1ccc(C(=O)CS(=O)(=O)c2ccccc2)cc1 | 97.5 | -19.0 | 0.86 | 119.5 | 139.9* | 2.9
CC1(C)CC(=O)c2sc(NC(=O)c3ccccc3)nc2C1 | 128.0 | 18.0 | 3.55* | 91.7 | 170.5* | -30.1
COc1cc(/C=C2/CCc3ccccc3C2=O)cc(OC)c1OC | 104.6 | 6.9 | 3.83* | 93.5 | 26.6 | -5.0
Nc1nc(-c2ccc3c(c2)CCCC3)cs1 | 136.5* | 11.5 | 5.26* | 95.5 | 95.4 | -38.3
N/C(=N\N=C\c1ccc(O)cc1)c1nonc1N | 115.3 | 32.8 | 5.13* | 74.6 | 91.4 | -17.6
COc1ccc(Cl)cc1C(=O)NNC(=O)c1cccc([N+](=O)[O-])c1 | 99.2 | 22.9 | 1.04 | 84.6 | 5.1 | -2.0
